# Test results from ChEMBL document CHEMBL1649117, “GRL-02031, a novel nonpeptidic protease inhibitor (PI) containing a stereochemically defined fused cyclopentanyltetrahydrofuran potent against multi-PI-resistant human immunodeficiency virus type 1 in vitro” (Antimicrob Agents Chemother, 2009).
# Assays:
# [1] = test system: Human immunodeficiency virus 1; test: Ratio of EC50 for HIV1 NL4-3 harboring I84V/I85V mutation in protease encoding region infected in human […] cells to EC50 for HIV1 NL4-3 infected in human MT4 cells; type: functional
# [2] = test system: Human immunodeficiency virus 1; test: Ratio of EC50 for amprenavir to compound against HIV1 NL4-3 harboring L10F/M46I/I47V/V82I/I85V mutation in protease encoding region infected in human […] cells; type: functional
# [3] = test system: Human immunodeficiency virus 1; test: Antiviral activity against HIV1 NL4-3 harboring I84V mutation in protease encoding region infected in human […] cells assessed as inhibition of p24 Gag protein production by ELISA; type: functional, organism-based; conditions: Human immunodeficiency virus 1, NL4-3
# In short: (§1)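 Protease PCR fragments (ApaI/SmaI) were cloned into pHIV-1NLSma, and virions were harvested from transfected 293T cells over 48 h. MT-4 target cells (10^5/ml) were infected with 100 TCID50s, with or without drug, at 37°C. Day-7 supernatant p24 Gag was read by chemiluminescent enzyme immunoassay.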
# [4] = test system: Human immunodeficiency virus 1; test: Antiviral activity against HIV1 NL4-3 harboring I47V mutation in protease encoding region infected in human […] cells assessed as inhibition of p24 Gag protein production by ELISA; type: functional, organism-based; conditions: Human immunodeficiency virus 1, NL4-3; in short: as §1
# [5] = test system: Human immunodeficiency virus 1; test: Antiviral activity against HIV1 subtype E 92TH019 infected in human PHA-PBM cells after 7 days by MTT assay; type: functional, organism-based; conditions: Human immunodeficiency virus 1, subtype E 92TH019, PBMC, 168 h
# [6] = test system: Human immunodeficiency virus 1; test: Ratio of EC50 for HIV1 NL4-3 harboring D30N mutation in protease encoding region infected in human […] cells to EC50 for HIV1 NL4-3 infected in human MT4 cells; type: functional
# [7] = test system: Human immunodeficiency virus 1; test: Ratio of EC50 for HIV1 NL4-3 harboring I85V mutation in protease encoding region infected in human […] cells to EC50 for HIV1 NL4-3 infected in human MT4 cells; type: functional
# [8] = test system: Human immunodeficiency virus 1; test: Ratio of EC50 for ritonavir to compound against HIV1 NL4-3 harboring M46I mutation in protease encoding region infected in human […] cells; type: functional
# [9] = test system: Human immunodeficiency virus 1; test: Ratio of EC50 for HIV1 NL4-3 harboring L90M mutation in protease encoding region infected in human […] cells to EC50 for HIV1 NL4-3 infected in human MT4 cells; type: functional
# [10] = test system: Human immunodeficiency virus 1; test: Ratio of EC50 for ritonavir to compound against HIV1 NL4-3 harboring I84V/I85V mutation in protease encoding region infected in human […] cells; type: functional
# [11] = test system: Human immunodeficiency virus 1; test: Antiviral activity against HIV1 JRFL infected in human PHA-PBM cells after 7 days by MTT assay; type: functional, organism-based; conditions: Human immunodeficiency virus 1, JRFL, PBMC, 168 h
# [12] = test system: Human immunodeficiency virus 2; test: Antiviral activity against HIV2 ROD infected in human MT2 cells after 7 days by MTT assay; type: functional, organism-based; conditions: Human immunodeficiency virus 2, ISOLATE ROD, MT2, 168 h
# [13] = test system: Human immunodeficiency virus 1; test: Antiviral activity against HIV1 NL4-3 harboring G48V mutation in protease encoding region infected in human […] cells assessed as inhibition of p24 Gag protein production by ELISA; type: functional, organism-based; conditions: Human immunodeficiency virus 1, NL4-3; in short: as §1
# [14] = test system: Human immunodeficiency virus 1; test: Antiviral activity against HIV1 NL4-3 harboring I50V mutation in protease encoding region infected in human […] cells assessed as inhibition of p24 Gag protein production by ELISA; type: functional, organism-based; conditions: Human immunodeficiency virus 1, NL4-3; in short: as §1
# [15] = test system: Human immunodeficiency virus 1; test: Ratio of EC50 for HIV1 NL4-3 harboring I50V mutation in protease encoding region infected in human […] cells to EC50 for HIV1 NL4-3 infected in human MT4 cells; type: functional
# [16] = test system: Human immunodeficiency virus 1; test: Ratio of EC50 for HIV1 NL4-3 harboring M46I/I47V mutation in protease encoding region infected in human […] cells to EC50 for HIV1 NL4-3 infected in human MT4 cells; type: functional
# [17] = test system: Human immunodeficiency virus 1; test: Antiviral activity against HIV1 NL4-3 harboring I85V mutation in protease encoding region infected in human […] cells assessed as inhibition of p24 Gag protein production by ELISA; type: functional, organism-based; conditions: Human immunodeficiency virus 1, NL4-3; in short: as §1
# [18] = test system: Human immunodeficiency virus 1; test: Ratio of EC50 for saquinavir to compound against HIV1 NL4-3 harboring L90M mutation in protease encoding region infected in human […] cells; type: functional
# [19] = test system: Human immunodeficiency virus 1; test: Antiviral activity against HIV1 Ba-L infected in human PHA-PBM cells after 7 days by MTT assay; type: functional, organism-based; conditions: Human immunodeficiency virus 1, Ba-L, PBMC, 168 h
# [20] = test system: Human immunodeficiency virus 1; test: Ratio of EC50 for HIV1 NL4-3 harboring I84V mutation in protease encoding region infected in human […] cells to EC50 for HIV1 NL4-3 infected in human MT4 cells; type: functional
# [21] = test system: Human immunodeficiency virus 1; test: Antiviral activity against HIV1 NL4-3 harboring L10F/I47V/V82I/I85V mutation in protease encoding region infected in human […] cells assessed as inhibition of p24 Gag protein production by ELISA; type: functional, organism-based; conditions: Human immunodeficiency virus 1, NL4-3; in short: as §1
# [22] = test system: Human immunodeficiency virus 1; test: Ratio of EC50 for ritonavir to compound against HIV1 NL4-3 harboring L10F/I47V/V82I/I85V mutation in protease encoding region infected in human […] cells; type: functional
# [23] = test system: Human immunodeficiency virus 1; test: Ratio of EC50 for amprenavir to compound against HIV1 NL4-3 harboring L10F mutation in protease encoding region infected in human […] cells; type: functional
# [24] = test system: Human immunodeficiency virus 1; test: Ratio of EC50 for HIV1 NL4-3 harboring M46I mutation in protease encoding region infected in human […] cells to EC50 for HIV1 NL4-3 infected in human MT4 cells; type: functional
# [25] = test system: Human immunodeficiency virus 2; test: Antiviral activity against HIV2 EHO infected in human MT2 cells after 7 days by MTT assay; type: functional, organism-based; conditions: Human immunodeficiency virus 2, EHO, MT2, 168 h
# [26] = test system: Human immunodeficiency virus 1; test: Ratio of EC50 for indinavir to compound against HIV1 NL4-3 harboring I84V mutation in protease encoding region infected in human […] cells; type: functional
# [27] = test system: Human immunodeficiency virus 1; test: Ratio of EC50 for HIV1 NL4-3 harboring I47V mutation in protease encoding region infected in human […] cells to EC50 for HIV1 NL4-3 infected in human MT4 cells; type: functional
# [28] = test system: Human immunodeficiency virus 1; test: Antiviral activity against HIV1 NL4-3 harboring L10F/M46I/I47V/V82I/I85V mutation in protease encoding region infected in human […] cells assessed as inhibition of p24 Gag protein production by ELISA; type: functional, organism-based; conditions: Human immunodeficiency virus 1, NL4-3; in short: as §1
# [29] = test system: Human immunodeficiency virus 1; test: Antiviral activity against HIV1 NL4-3 harboring D30N mutation in protease encoding region infected in human […] cells assessed as inhibition of p24 Gag protein production by ELISA; type: functional, organism-based; conditions: Human immunodeficiency virus 1, NL4-3; in short: as §1
# [30] = test system: Human immunodeficiency virus 1; test: Antiviral activity against HIV1 NL4-3 harboring Q58E mutation in protease encoding region infected in human […] cells assessed as inhibition of p24 Gag protein production by ELISA; type: functional, organism-based; conditions: Human immunodeficiency virus 1, NL4-3; in short: as §1
# [31] = test system: Human immunodeficiency virus 1; test: Antiviral activity against HIV1 NL4-3 harboring I84V/I85V mutation in protease encoding region infected in human […] cells assessed as inhibition of p24 Gag protein production by ELISA; type: functional, organism-based; conditions: Human immunodeficiency virus 1, NL4-3; in short: as §1
# [32] = test system: Human immunodeficiency virus 1; test: Ratio of EC50 for ritonavir to compound against HIV1 NL4-3 harboring I85V mutation in protease encoding region infected in human […] cells; type: functional
compound,measurement,setting,value
COc1ccc(S(=O)(=O)N(C[C@@H]2CCC(=O)N2)C[C@@H](O)[C@H](Cc2ccccc2)NC(=O)O[C@@H]2C[C@@H]3CCO[C@@H]3C2)cc1,Ratio EC50,[1],4.2
same,Ratio EC50,[2],10
same,EC50,[3],30 nM
same,EC50,[4],37 nM
same,EC50,[5],15 nM
same,Ratio EC50,[6],0.9
same,Ratio EC50,[7],1
same,Ratio EC50,[8],1.2
same,Ratio EC50,[9],1.4
same,Ratio EC50,[10],14.8
same,EC50,[11],15 nM
same,EC50,[12],600 nM
same,EC50,[13],40 nM
same,EC50,[14],15 nM
same,Ratio EC50,[15],0.7
same,Ratio EC50,[16],3.2
same,EC50,[17],24 nM
same,Ratio EC50,[18],1
same,EC50,[19],15 nM
same,Ratio EC50,[20],1.3
same,EC50,[21],430 nM
same,Ratio EC50,[22],1.9
same,Ratio EC50,[23],1.4
same,Ratio EC50,[24],1.2
same,EC50,[25],600 nM
same,Ratio EC50,[26],2.2
same,Ratio EC50,[27],1.6
same,EC50,[28],> 1000 nM
same,EC50,[29],20 nM
same,EC50,[30],33 nM
same,EC50,[31],97 nM
same,Ratio EC50,[32],2.1
